Data published in ChEMBL document CHEMBL2417392, “Synthesis and broad spectrum antiviral evaluation of bis(POM) prodrugs of novel acyclic nucleosides” (Eur J Med Chem, 2013).

Tests used:
Hepatitis C virus = assay: Antiviral activity against HCV infected in Huh7 cells assessed as inhibition of viral RNA replication after 5 days by RT-PCR Assay; assay type: functional, Hepacivirus hominis, Huh-7
Method in brief: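 Huh 7 Clone B cells carrying subgenomic HCV replicon RNA, seeded 3000 cells/well, compound added at 10 μM in triplicate right after seeding; 5 days at 37 °C, 5% CO2. Total RNA extracted; replicon RNA and rRNA internal control amplified by one-step multiplex real-time RT-PCR. Activity as ΔCt versus no-drug control (ΔCt 3.3 = 1-log reduction); ΔCt converted to fraction of starting material for % inhibition.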

[1] = system: Human immunodeficiency virus; assay: Antiviral activity against HIV infected in human CEM cells assessed as inhibition of HIV-induced CEM giant cell formation after 4 days by microscopy; conditions: Human immunodeficiency virus 1, CCRF-CEM, 96 h
PBMC = assay: Cytotoxicity against human PBMC cells; assay type: cell-based
Vero = assay: Cytotoxicity against african green monkey Vero cells; assay type: cell-based; conditions: chlorocebus sabaeus
CCRF-CEM = assay: Cytotoxicity against human CEM cells; assay type: cell-based
HEL = assay: Cytotoxicity against human HEL cells after 3 days by Coulter counting method; assay type: cell-based; conditions: 72 h
Human betaherpesvirus 5 = assay: Antiviral activity against human Cytomegalovirus AD169 infected in HEL cells assessed as inhibition of virus-induced cytopathicity after; assay type: functional, organism-based; conditions: Human betaherpesvirus 5, AD169, HEL

What does the source list for `CCCCCCc1ccc(-c2cn(C/C=C/CP(=O)(OCOC(=O)C(C)(C)C)OCOC(=O)C(C)(C)C)nn2)cc1`?
inhibition (INH) (Hepatitis C virus): 95%; EC50 [1]: 43.9 µM; EC90 [1]: > 100 µM; CC50 (PBMC): 5.9 µM; CC50 (Vero): 10.4 µM; CC50 (CCRF-CEM): 16.1 µM

With `Nc1nc(O)c2ncn(COC(CO)CO)c2n1` [GANCICLOVIR] as the molecule, how does the CC50 (HEL) read?
The CC50 was > 350 µM.

Which results are given for `CC(C)(C)C(=O)OCOP(=O)(C/C=C/Cn1ccnn1)OCOC(=O)C(C)(C)C`?
inhibition (INH) (Hepatitis C virus): 85.9%; EC50 [1]: > 100 µM; EC90 [1]: > 100 µM; CC50 (PBMC): 93.1 µM; CC50 (Vero): 87.9 µM; CC50 (CCRF-CEM): 81.8 µM

Which “inhibition (INH)” value (Hepatitis C virus) does the source give for `COC(=O)c1nccn(C/C=C/CP(=O)(OCOC(=O)C(C)(C)C)OCOC(=O)C(C)(C)C)c1=O` here?
The value was 76.9%.

And the EC50 [1]?
Its EC50 is > 100 µM.

What about the EC90 [1] of the same molecule?
The EC90 was > 100 µM.

And the CC50 (PBMC)?
Its CC50 is > 100 µM.

What about the CC50 (Vero) of the same molecule?
Its CC50 is > 100 µM.

And the CC50 (CCRF-CEM)?
The CC50 was > 100 µM.

Which “inhibition (INH)” value (Hepatitis C virus) does the source give for `CC(C)(C)C(=O)OCOP(=O)(C/C=C/Cn1cc(-c2ccc(OC(F)(F)F)cc2)nn1)OCOC(=O)C(C)(C)C` here?
Its value is 60.6%.

What about the EC50 [1] of the same molecule?
The EC50 was 55.2 µM.

What about the EC90 [1] of the same molecule?
Its EC90 is > 100 µM.

And the CC50 (PBMC)?
The CC50 was 19.6 µM.

What about the CC50 (Vero) of the same molecule?
The CC50 was 12.7 µM.

What about the CC50 (CCRF-CEM) of the same molecule?
The CC50 was 37.6 µM.

How did the “inhibition (INH)” value (Hepatitis C virus) turn out when `CC(C)(C)C(=O)OCOP(=O)(C/C=C/Cn1ccc(N)nc1=O)OCOC(=O)C(C)(C)C` was run?
Its value is 80.4%.

And the EC50 [1]?
The EC50 was 70.4 µM.

What about the EC90 [1] of the same molecule?
The EC90 was > 100 µM.

And the CC50 (PBMC)?
Its CC50 is > 100 µM.

What about the CC50 (Vero) of the same molecule?
Its CC50 is > 100 µM.

And the CC50 (CCRF-CEM)?
Its CC50 is > 100 µM.

What does the source list for `CC(C)(C)C(=O)OCOP(=O)(C/C=C/Cn1cnc(C(N)=O)n1)OCOC(=O)C(C)(C)C`?
inhibition (INH) (Hepatitis C virus): 73.9%; EC50 [1]: > 100 µM; EC90 [1]: > 100 µM; CC50 (PBMC): 58.3 µM; CC50 (Vero): 86.8 µM; CC50 (CCRF-CEM): 41.8 µM

Which “inhibition (INH)” value (Hepatitis C virus) does the source give for `CC(C)(C)C(=O)OCOP(=O)(C/C=C/Cn1cc(F)c(N)nc1=O)OCOC(=O)C(C)(C)C` here?
Its value is 73.6%.

With `CC(C)(C)C(=O)OCOP(=O)(C/C=C/Cn1cc(C(=O)O)nn1)OCOC(=O)C(C)(C)C` as the molecule, how does the “inhibition (INH)” value (Hepatitis C virus) read?
The value was 53.8%.

And the EC50 [1]?
Its EC50 is > 100 µM.

What about the EC90 [1] of the same molecule?
The EC90 was > 100 µM.

And the CC50 (PBMC)?
Its CC50 is > 100 µM.

What about the CC50 (Vero) of the same molecule?
Its CC50 is > 100 µM.

And the CC50 (CCRF-CEM)?
Its CC50 is > 100 µM.

`COc1cc(OC)cc(-c2cn(C/C=C/CP(=O)(OCOC(=O)C(C)(C)C)OCOC(=O)C(C)(C)C)nn2)c1` was tested. Which “inhibition (INH)” value (Hepatitis C virus) did it give?
The value was 20.8%.

What about the EC50 [1] of the same molecule?
Its EC50 is > 100 µM.

And the EC90 [1]?
Its EC90 is > 100 µM.

And the CC50 (PBMC)?
The CC50 was > 100 µM.

What about the CC50 (Vero) of the same molecule?
The CC50 was 86.8 µM.

What about the CC50 (CCRF-CEM) of the same molecule?
Its CC50 is 68.2 µM.

With `CC(C)(C)C(=O)OCOP(=O)(C/C=C/Cn1cc(-c2ccccc2)nn1)OCOC(=O)C(C)(C)C` as the molecule, how does the “inhibition (INH)” value (Hepatitis C virus) read?
The value was 83.1%.

And the EC50 [1]?
Its EC50 is 35.8 µM.

What about the EC90 [1] of the same molecule?
Its EC90 is > 100 µM.

What about the CC50 (PBMC) of the same molecule?
Its CC50 is 16 µM.

And the CC50 (Vero)?
Its CC50 is 15.6 µM.

And the CC50 (CCRF-CEM)?
The CC50 was 31.6 µM.

How did the CC50 (HEL) turn out when `Nc1ccn(C[C@@H](CO)OCP(=O)(O)O)c(=O)n1` [CIDOFOVIR] was run?
Its CC50 is > 350 µM.

What does the source list for `CCCc1ccc(-c2cn(C/C=C/CP(=O)(OCOC(=O)C(C)(C)C)OCOC(=O)C(C)(C)C)nn2)cc1`?
inhibition (INH) (Hepatitis C virus): 95.6%; EC50 [1]: 31.6 µM; EC90 [1]: > 100 µM; CC50 (PBMC): 35.9 µM; CC50 (Vero): 41 µM; CC50 (CCRF-CEM): 55.3 µM

What does the source list for `CCCCCCCCc1cn(C/C=C/CP(=O)(OCOC(=O)C(C)(C)C)OCOC(=O)C(C)(C)C)nn1`?
inhibition (INH) (Hepatitis C virus): 88.7%; EC50 [1]: > 100 µM; EC90 [1]: > 100 µM; CC50 (PBMC): 19.8 µM; CC50 (Vero): 10.3 µM; CC50 (CCRF-CEM): 16.8 µM

With `CC(C)(C)C(=O)OCOP(=O)(C/C=C/Cn1cc(C(N)=O)nn1)OCOC(=O)C(C)(C)C` as the molecule, how does the “inhibition (INH)” value (Hepatitis C virus) read?
The value was 86.5%.

And the EC50 [1]?
Its EC50 is 70.5 µM.

And the EC90 [1]?
Its EC90 is > 100 µM.

What about the CC50 (PBMC) of the same molecule?
Its CC50 is 62.4 µM.

And the CC50 (Vero)?
The CC50 was 80.6 µM.

And the CC50 (CCRF-CEM)?
Its CC50 is 52.9 µM.

Which results are given for `CC(C)(C)C(=O)OCOP(=O)(C/C=C/Cn1ccnc(C(N)=O)c1=O)OCOC(=O)C(C)(C)C`?
inhibition (INH) (Hepatitis C virus): 60%; EC50 [1]: > 100 µM; EC90 [1]: > 100 µM; CC50 (PBMC): > 100 µM; CC50 (Vero): > 100 µM; CC50 (CCRF-CEM): > 100 µM

What does the source list for `CC(C)(C)C(=O)OCOP(=O)(C/C=C/Cn1cc(CO)nn1)OCOC(=O)C(C)(C)C`?
inhibition (INH) (Hepatitis C virus): 78.1%; EC50 [1]: > 100 µM; EC90 [1]: > 100 µM; CC50 (PBMC): 73.2 µM; CC50 (Vero): 87.1 µM; CC50 (CCRF-CEM): 57.4 µM; EC50 (Human betaherpesvirus 5): 9.9 µM; CC50 (HEL): 100 µM

Which “inhibition (INH)” value (Hepatitis C virus) does the source give for `CC(C)(C)C(=O)OCOP(=O)(C/C=C/Cn1cc(-c2cccs2)nn1)OCOC(=O)C(C)(C)C` here?
The value was 0.2%.

And the EC50 [1]?
Its EC50 is 62.3 µM.

What about the EC90 [1] of the same molecule?
The EC90 was > 100 µM.

And the CC50 (PBMC)?
The CC50 was 32.9 µM.

What about the CC50 (Vero) of the same molecule?
Its CC50 is 17.1 µM.

And the CC50 (CCRF-CEM)?
The CC50 was 31.6 µM.

`CC(C)(C)C(=O)OCOP(=O)(C/C=C/Cn1cc(-c2ccc(F)cc2)nn1)OCOC(=O)C(C)(C)C` was tested. Which “inhibition (INH)” value (Hepatitis C virus) did it give?
Its value is 84.3%.

What about the EC50 [1] of the same molecule?
The EC50 was > 100 µM.

And the EC90 [1]?
Its EC90 is > 100 µM.

And the CC50 (PBMC)?
Its CC50 is 61.9 µM.

And the CC50 (Vero)?
Its CC50 is 47 µM.

What about the CC50 (CCRF-CEM) of the same molecule?
The CC50 was 31.6 µM.
